Test [1] has as its target T1, cAMP and cAMP-inhibited cGMP 3',5'-cyclic phosphodiesterase 10A (Homo sapiens, UniProt Q9Y233). The experiment in a line: Inhibition of recombinant human N-terminal GST-tagged PDE10A1 (2 to 789 residues) expressed in baculovirus infected Sf9 cells at 5 uM using fluorescein-labeled cAMP as substrate preincubated for 15 mins followed by substrate addition measured after 30 mins by IMAP fluorescence polarization assay relative to control. Summed up: (§1)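 Recombinant PDE4A1A, PDE2A1 or PDE10A1 was incubated with compound (1% DMSO, duplicate) for 15 min at RT. Fluorescein-cAMP was then added for 30 min at RT, and the reaction was stopped with IMAP binding reagent (1 h, dark). FP was read at Ex485/Em535. Inhibition was set against no-enzyme and DMSO controls. IC50 came from a four-parameter logistic fit; values are the mean of at least two measurements.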
On the technique in general: Polarisation of emitted light reports the rotation of a fluorescent probe.

Test [2] deals with T1, cAMP and cAMP-inhibited cGMP 3',5'-cyclic phosphodiesterase 10A. Description: Inhibition of recombinant human N-terminal GST-tagged PDE10A1 (2 to 789 residues) expressed in baculovirus infected Sf9 cells using fluorescein-labeled cAMP as substrate preincubated for 15 mins followed by substrate addition measured after 30 mins by IMAP fluorescence polarization assay. In short, it runs like this: as §1

Molecules are shown by their SMILES.

T1 sequence (Q9Y233 whole entry, the tested form may be a part): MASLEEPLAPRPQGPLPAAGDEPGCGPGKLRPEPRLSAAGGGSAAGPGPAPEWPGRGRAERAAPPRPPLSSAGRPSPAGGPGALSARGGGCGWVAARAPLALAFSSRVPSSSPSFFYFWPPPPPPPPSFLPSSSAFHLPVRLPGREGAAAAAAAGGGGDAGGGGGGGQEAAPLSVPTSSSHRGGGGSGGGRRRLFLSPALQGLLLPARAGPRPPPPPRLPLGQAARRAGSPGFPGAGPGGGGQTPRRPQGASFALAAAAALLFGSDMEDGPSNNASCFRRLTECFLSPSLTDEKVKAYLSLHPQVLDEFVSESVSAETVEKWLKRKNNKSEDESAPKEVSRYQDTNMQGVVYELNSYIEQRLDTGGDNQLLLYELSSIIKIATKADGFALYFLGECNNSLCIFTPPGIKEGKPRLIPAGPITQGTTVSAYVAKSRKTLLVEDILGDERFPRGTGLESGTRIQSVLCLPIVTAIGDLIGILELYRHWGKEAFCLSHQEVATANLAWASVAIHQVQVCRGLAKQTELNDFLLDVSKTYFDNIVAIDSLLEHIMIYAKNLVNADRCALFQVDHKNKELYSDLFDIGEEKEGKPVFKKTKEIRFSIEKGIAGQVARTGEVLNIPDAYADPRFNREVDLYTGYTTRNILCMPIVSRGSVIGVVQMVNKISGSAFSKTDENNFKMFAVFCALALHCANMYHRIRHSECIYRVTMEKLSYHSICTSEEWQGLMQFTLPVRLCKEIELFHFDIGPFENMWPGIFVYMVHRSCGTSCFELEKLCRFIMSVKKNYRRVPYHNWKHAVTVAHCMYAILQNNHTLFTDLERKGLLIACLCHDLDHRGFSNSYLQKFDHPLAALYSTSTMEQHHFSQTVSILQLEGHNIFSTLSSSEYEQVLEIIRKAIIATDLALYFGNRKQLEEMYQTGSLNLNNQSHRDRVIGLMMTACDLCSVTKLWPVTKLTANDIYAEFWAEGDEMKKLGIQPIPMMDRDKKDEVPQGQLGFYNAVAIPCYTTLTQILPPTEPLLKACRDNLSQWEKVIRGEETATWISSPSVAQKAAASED

The term inhibition denotes the percentage by which the read-out fell short of the control. Regarding `Cc1nc2c(N3CCOCC3)nccn2c1NCCc1ccccc1`, in test [1], the inhibition was 74%.
For the molecule `COc1ccc(-c2ccccc2CNc2c(C)nc3c(N4CCOCC4)nccn23)cc1`, in test [1], the inhibition was found to be 60%.
Still for that read-out and setting: for `Cc1nc2c(N3CCOCC3)nccn2c1NCc1ccccc1-c1ccc2ccccc2c1` the value was 63%; for `Cc1nc2c(N3CCOCC3)nccn2c1NCc1ccc(-c2ccccc2)cc1`, 55%.
The IC50 is the concentration needed to halve the response being measured. `Cc1nc2c(N3CCOCC3)ncnc2n1Cc1ccc(-c2cccnc2)cc1`: the inhibition in test [1] stood at 97%. For the same molecule, the IC50 in test [2] was 61 nM.
For `Cc1nc2c(N3CCOCC3)ncnc2n1Cc1ccc(C(=O)Nc2ccccc2)cc1` the same measures were 96% and 130 nM.
In the case of `Cc1nc2c(N3CCOCC3)nccn2c1NCc1ccccc1-c1ccccc1`, the inhibition in test [1] is 75%.
`Cc1nc2c(N3CCOCC3)nccn2c1NCc1ccc(-c2cccnc2)cc1`: the inhibition in test [1] turned out to be 90%. In addition, in test [2], the IC50 stood at 529 nM.
As to `Cc1nc2c(N3CCOCC3)nccn2c1NCc1ccccc1-c1cnn(C)c1`, the inhibition in test [1] came out at 64%.
Regarding `COc1ccc(-c2ccc(Cn3c(C)nc4c(N5CCOCC5)ncnc43)cc2)cc1`, in test [1], the inhibition amounted to 94%. In addition, the IC50 in test [2] was found to be 62 nM.
The corresponding values for `Cc1nc2c(N3CCOCC3)ncnc2n1Cc1ccc(-c2ccc(Cl)cc2)cc1` are 91% and 168 nM.
With `Cc1nc2c(N3CCOCC3)nccn2c1NCc1ccc(-c2ccncc2)cc1`, the inhibition in test [1] came to 91%. For the same molecule, the IC50 in test [2] was found to be 391 nM.
On to `Cc1nc2c(N3CCOCC3)nccn2c1NCc1ccc(Br)cc1`, for which the inhibition in test [1] worked out at 77%.
Turning to `Cc1noc(C)c1-c1ccc(CNc2c(C)nc3c(N4CCOCC4)nccn23)cc1`, the inhibition in test [1] was 90%. Further, the IC50 in test [2] came out at 518 nM.
With `Cc1nc2c(N3CCOCC3)nccn2c1NCc1ccc(-c2ccccc2Cl)cc1`, the inhibition in test [1] was 77%.
`COc1ccc(CC(=O)Nc2c(C)nc3c(N4CCOCC4)nccn23)cc1OC`: in test [1], the inhibition is 50%.
The same measure, in the same setting: then `c1ccc(CCn2cnc3c(N4CCOCC4)ncnc32)cc1`, with 13%.
On the same count and under the same terms, then `COc1ccc(CCNc2c(C)nc3c(N4CCOCC4)nccn23)cc1OC`, with 83%.
Still for that read-out and setting: for `Cc1nc2c(N3CCOCC3)nccn2c1NC(=O)Cc1ccc2ccccc2c1` the value was 24%; for `Cc1noc(C)c1-c1ccccc1CNc1c(C)nc2c(N3CCOCC3)nccn12`, 68%.
In the case of `Cc1nc2c(N3CCOCC3)nccn2c1NC(=O)Cc1ccccc1`, the inhibition in test [1] was 51%.
`c1ccc2cc(Cn3cnc4c(N5CCOCC5)ncnc43)ccc2c1`: the inhibition in test [1] was 100%. Besides, the IC50 in test [2] is 107 nM.
Take `COc1ccc(-c2ccccc2CNc2c(C)nc3c(N4CCOCC4)nccn23)cc1OC`: the inhibition in test [1] came to 51%.
As for `Cc1nc2c(N3CCOCC3)nccn2c1NCc1ccccc1Br`, in test [1], the inhibition was 73%.
As for `Cc1nc2c(N3CCOCC3)ncnc2n1Cc1ccc(Br)cc1`, the inhibition in test [1] is 93%. Besides, in test [2], the IC50 is 327 nM.
With `COc1cccc(CCn2cnc3c(N4CCOCC4)ncnc32)c1`, in test [1], the inhibition was 20%.
With `Cc1noc(C)c1-c1ccc(Cn2c(C)nc3c(N4CCOCC4)ncnc32)cc1`, the inhibition in test [1] turned out to be 96%. The IC50 in test [2] was determined as 119 nM.
For the molecule `Cc1ccc(-c2ccc(CNc3c(C)nc4c(N5CCOCC5)nccn34)cc2)cc1`, in test [1], the inhibition turned out to be 74%.
Consider `Cc1ccc(-c2ccccc2CNc2c(C)nc3c(N4CCOCC4)nccn23)cc1`, for which the inhibition in test [1] is 57%.
On the same count and under the same terms, for `Cc1nc2c(N3CCOCC3)nccn2c1NCc1ccc(-c2ccc(C(C)(C)C)cc2)cc1` the value was 38%.
On to `COc1ccc(CCNc2c(C)nc3c(N4CCOCC4)nccn23)c(Br)c1`, for which the inhibition in test [1] came out at 92%. Also, the IC50 in test [2] was determined as 243 nM.
`Cc1nc2c(N3CCOCC3)ncnc2n1Cc1ccc(-c2ccccc2)cc1`: in test [1], the inhibition amounted to 99%. The IC50 in test [2] lay within 113 to 118 nM.
For `CCc1nc2c(N3CCOCC3)ncnc2n1Cc1ccc(-c2ccccc2)cc1` the same measures were 97% and 168 nM.
Consider `O=C(Cn1cnc2c(N3CCOCC3)ncnc21)c1ccccc1`, for which the inhibition in test [1] worked out at 11%.
On to `Cc1nc2c(N3CCOCC3)ncnc2n1Cc1ccccc1Br`, for which the inhibition in test [1] came to 87%.
As to `Cc1nc2c(N3CCOCC3)nccn2c1NCc1ccc(-c2ccc3ccccc3c2)cc1`, the inhibition in test [1] worked out at 54%.
Still for that read-out and setting: for `COc1ccc(CCNc2c(C)nc3c(N4CCOCC4)nccn23)cc1Br` the value was 81%.
Consider `Cc1nc2c(N3CCOCC3)nccn2c1NC(=O)Cc1c(Cl)cccc1Cl`, for which, in test [1], the inhibition turned out to be 47%.
On to `Cc1nc2c(N3CCOCC3)nccn2c1NCc1ccccc1-c1ccc(C(C)(C)C)cc1`, for which the inhibition in test [1] is 39%.
As to `Cc1nc2c(N3CCOCC3)ncnc2n1Cc1ccc(-c2cccc(Cl)c2)cc1`, in test [1], the inhibition worked out at 93%. Further, the IC50 in test [2] was 258 nM.
For the molecule `Brc1ccc(Cn2cnc3c(N4CCOCC4)ncnc32)cc1`, in test [1], the inhibition was determined as 90%. For the same molecule, the IC50 in test [2] amounted to 530 nM.
The corresponding values for `c1ccc(-c2ccc(Cn3cnc4c(N5CCOCC5)ncnc43)cc2)cc1` are 94% and 103 nM.
As for `CCOC(=O)c1ccc(Cn2c(C)nc3c(N4CCOCC4)ncnc32)cc1`, the inhibition in test [1] turned out to be 90%.
Same read-out and setting: then `Cc1nc2c(N3CCOCC3)nccn2c1NCc1ccc(-c2cncnc2)cc1`, with 79%.
Consider `Cc1nc2c(N3CCOCC3)nccn2c1NCCc1c(Cl)cccc1Cl`, for which the inhibition in test [1] stood at 98%. For the same molecule, the IC50 in test [2] worked out at 447 nM.
Take `Cc1nc2c(N3CCOCC3)nccn2c1NCc1ccccc1-c1ccccc1Cl`: in test [1], the inhibition was 87%.
The same measure, in the same setting: for `COc1ccc(-c2ccc(CNc3c(C)nc4c(N5CCOCC5)nccn34)cc2)cc1` the value was 87%.
For `Cc1nc2c(N3CCOCC3)ncnc2n1Cc1ccc(-c2cnc3[nH]ncc3c2)cc1`, in test [1], the inhibition was found to be 98%. Besides, the IC50 in test [2] was 60 nM.
Regarding `Cc1nc2c(N3CCOCC3)nccn2c1NCc1ccccc1-c1ccncc1`, in test [1], the inhibition is 70%.
For the molecule `Cc1nc2c(N3CCOCC3)nccn2c1NC(=O)Cc1ccc2c(c1)OCO2`, the inhibition in test [1] came to 44%.
For the molecule `Cc1nc2c(N3CCOCC3)nccn2c1NCCc1ccc2c(c1)OCO2`, in test [1], the inhibition came to 82%.
On to `Cc1nc2c(N3CCOCC3)nccn2c1NCc1ccccc1-c1cncnc1`, for which, in test [1], the inhibition was determined as 61%.
With `Cc1nc2c(N3CCOCC3)nccn2c1NCc1ccc(-c2cnn(C)c2)cc1`, the inhibition in test [1] is 88%.
Consider `COc1cc(Cn2cnc3c(N4CCOCC4)ncnc32)cc(OC)c1`, for which, in test [1], the inhibition stood at 85%.
The same measure, in the same setting: for `Clc1cccc(Cl)c1Cn1cnc2c(N3CCOCC3)ncnc21` the value was 70%.
Turning to `COc1ccc(CCNc2c(C)nc3c(N4CCOCC4)nccn23)c(-c2ccccc2)c1`, in test [1], the inhibition is 93%. Also, the IC50 in test [2] was 336 nM.
For the molecule `Cc1nc2c(N3CCOCC3)nccn2c1NCCc1ccc2ccccc2c1`, the inhibition in test [1] is 78%.
The same measure, in the same setting: for `c1ccc(Cn2cnc3c(N4CCOCC4)ncnc32)cc1` the value was 66%.
Consider `Cc1nc2c(N3CCOCC3)ncnc2n1Cc1ccc(-c2ccncc2)cc1`, for which, in test [1], the inhibition stood at 96%. In addition, the IC50 in test [2] was 116 nM.
Consider `Cc1nc2c(N3CCOCC3)nccn2c1NCc1ccccc1-c1cccnc1`, for which the inhibition in test [1] was found to be 76%.
Still for that read-out and setting: then `COc1ccc(CCNc2c(C)nc3c(N4CCOCC4)nccn23)cc1-c1ccccc1`, with 80%.

The record behind these values is ChEMBL document CHEMBL4020742, “Design and optimization of purine derivatives as in vivo active PDE10A inhibitors” (Bioorg Med Chem, 2017).
